Experimental data reported in ChEMBL document CHEMBL3352075, “Discovery of potent 1H-imidazo[4,5-b]pyridine-based c-Met kinase inhibitors via mechanism-directed structural optimization” (Bioorg Med Chem Lett, 2015).
Each block holds one compound with its values, some of them ahead of it.

Key:
[1] = biological target: Platelet-derived growth factor receptor alpha (Homo sapiens) (UniProt P16234); experiment: Inhibition of PDGFRalpha (unknown origin) at 1 uM by ELISA method
Outline: (§1)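 Kinase profiling by ELISA kinase assay across a panel of tyrosine kinases, each tested at a single 1.0 µM compound concentration. Read-out is percent inhibition rate.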

[2] = biological target: Vascular endothelial growth factor receptor 1 (Homo sapiens) (UniProt P17948); experiment: Inhibition of FLT1 (unknown origin) at 1 uM by ELISA method; outline: as §1
[3] = Antiproliferative activity against human EBC1 cells after 72 hrs by sulforhodamine B assay; settings: EBC-1, 72 h
[4] = biological target: Insulin-like growth factor 1 receptor (Homo sapiens) (UniProt P08069); experiment: Inhibition of IGF1R (unknown origin) at 1 uM by ELISA method; outline: as §1
[5] = biological target: Fibroblast growth factor receptor 1 (Homo sapiens) (UniProt P11362); settings: 10 nM
[6] = biological target: Tyrosine-protein kinase receptor UFO (Homo sapiens) (UniProt P30530); experiment: Inhibition of AXL (unknown origin) at 0.1 uM by ELISA method
[7] = biological target: Macrophage-stimulating protein receptor (Homo sapiens) (UniProt Q04912); experiment: Inhibition of RON (unknown origin) at 0.1 uM by ELISA method
[8] = biological target: Fibroblast growth factor receptor 1 (Homo sapiens) (UniProt P11362); experiment: Inhibition of FGFR1 (unknown origin) at 1 uM by ELISA method; outline: as §1
[9] = biological target: Hepatocyte growth factor receptor (Homo sapiens, UniProt P08581); experiment: Inhibition of recombinant c-Met (unknown origin) using poly (Glu,Tyr)4:1 substrate incubated for 60 mins by ELISA method
[10] = biological target: Fibroblast growth factor receptor 2 (Homo sapiens) (UniProt P21802); experiment: Inhibition of FGFR2 (unknown origin) at 1 uM by ELISA method; outline: as §1
[11] = biological target: Tyrosine-protein kinase ABL1 (Homo sapiens) (UniProt P00519); settings: at 1 µM
[12] = biological target: Vascular endothelial growth factor receptor 2 (Homo sapiens) (UniProt P35968); settings: at 1 µM
[13] = biological target: Proto-oncogene tyrosine-protein kinase Src (Homo sapiens) (UniProt P12931); settings: at 1 µM
[14] = biological target: Platelet-derived growth factor receptor beta (Homo sapiens) (UniProt P09619); experiment: Inhibition of PDGFRbeta (unknown origin) at 1 uM by ELISA method; outline: as §1
[15] = biological target: Receptor tyrosine-protein kinase erbB-4 (Homo sapiens) (UniProt Q15303); experiment: Inhibition of ErbB4 (unknown origin) at 1 uM by ELISA method; outline: as §1
[16] = biological target: Macrophage-stimulating protein receptor (Homo sapiens) (UniProt Q04912); experiment: Inhibition of RON (unknown origin) at 1 uM by ELISA method; outline: as §1
[17] = biological target: ALK tyrosine kinase receptor (Homo sapiens) (UniProt Q9UM73); experiment: Inhibition of ALK (unknown origin) at 1 uM by ELISA method; outline: as §1
[18] = biological target: Tyrosine-protein kinase receptor UFO (Homo sapiens) (UniProt P30530); experiment: Inhibition of AXL (unknown origin) at 1 uM by ELISA method; outline: as §1

inhibition [4]: 56.6%
SMILES: Nc1ncnc2c1c(-c1cccc(OCc3ccccc3)c1)cn2C1CC(CN2CCC2)C1 (stereo not drawn)

inhibition [5]: 95.1%
SMILES: COc1cc(CCc2cc(NC(=O)c3ccc(N4C[C@@H](C)N[C@@H](C)C4)cc3)n[nH]2)cc(OC)c1

inhibition [8]: 7.4%
IC50 [9]: 0.209 µM
inhibition [10]: 37.2%
inhibition [11]: 0%
inhibition [12]: 0%
inhibition [13]: 0%
inhibition [14]: 0%
inhibition [4]: 33.6%
inhibition [15]: 24.3%
inhibition [1]: 22.6%
inhibition [16]: 43.2%
inhibition [17]: 2.5%
inhibition [18]: 41.6%
inhibition [2]: 13.3%
SMILES: O=C(Nc1ccc(F)cc1)C1(C(=O)Nc2ccc(Oc3ccnc4[nH]c(=O)[nH]c34)c(F)c2)CC1
IC50 [3]: 0.24 µM

IC50 [9]: 0.26 µM
SMILES: O=C(Nc1ccc(F)cc1)C1(C(=O)Nc2ccc(Oc3ccnc4c3nc3n4CCCC3)c(F)c2)CC1
IC50 [3]: > 10 µM

More lines, now with the values behind:

SMILES: CCN(CC)CCNC(=O)c1c(C)[nH]c(/C=C2\C(=O)Nc3ccc(F)cc32)c1C
inhibition [1]: 68.4%
inhibition [2]: 66.6%

SMILES: O=C(Nc1ccc(Oc2nc3c([nH]c(=O)n3Cc3ccc(O)cc3)c3ncccc23)c(F)c1)c1cccn(-c2ccc(F)cc2)c1=O
IC50 [3]: > 50 µM

SMILES: O=C(Nc1ccc(Oc2nc3c([nH]c(=O)n3CCN3CCNCC3)c3ncccc23)c(F)c1)c1cccn(-c2ccc(F)cc2)c1=O
IC50 [3]: > 50 µM

SMILES: COc1cc2nccc(Oc3ccc(NC(=O)C4(C(=O)Nc5ccc(F)cc5)CC4)cc3)c2cc1OC
inhibition [6]: 100%
inhibition [7]: 100%

SMILES: Nc1c(Oc2ccc(NC(=O)C3(C(=O)Nc4ccc(F)cc4)CC3)cc2F)ccnc1NC(=O)CCl
IC50 [3]: < 10 µM

SMILES: Nc1nccc(Oc2ccc(NC(=O)C3(C(=O)Nc4ccc(F)cc4)CC3)cc2F)c1NCC(=O)O
IC50 [3]: < 10 µM

SMILES: CN1CCC(Cn2c(=O)[nH]c3c4ncccc4c(Oc4ccc(NC(=O)c5cccn(-c6ccc(F)cc6)c5=O)cc4F)nc32)CC1
IC50 [3]: 19.8 µM
